From ChEMBL document CHEMBL1136923, “Highly potent, orally available anti-inflammatory broad-spectrum chemokine inhibitors” (J Med Chem, 2009)

Assays:
[1] = biological target: C-C chemokine receptor type 2 (Homo sapiens) (UniProt P41597); assay: Antagonist activity at CCR2 in human THP1 cells assessed as inhibition of CCL2-induced chemotaxis after 2 hrs by microtiter format trans-well migration assay; assay type: functional, cell-based; details: THP-1
How it was run: (§1)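 Microtiter trans-well migration assay in Gey's balanced salt solution with 1 mg/mL endotoxin-free BSA, no fetal calf serum. Migration ran 2 h at 37 °C. Compounds dissolved in DMSO and added to both top and bottom compartments, final DMSO 1%.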

[2] = biological target: C-C chemokine receptor type 2 (Homo sapiens) (UniProt P41597); assay: Antagonist activity at CCR2 in human THP1 cells assessed as inhibition of CCL2-induced chemotaxis at 1000 nM after 2 hrs by microtiter format trans-well migration assay; assay type: functional, cell-based; details: THP-1; how it was run: as §1
[3] = biological target: C-C chemokine receptor type 2 (Homo sapiens) (UniProt P41597); assay: Antagonist activity at CCR2 in human THP1 cells assessed as inhibition of CCL2-induced chemotaxis at 100 nM after 2 hrs by microtiter format trans-well migration assay; assay type: functional, cell-based; details: THP-1; how it was run: as §1
[4] = biological target: C-C chemokine receptor type 2 (Homo sapiens) (UniProt P41597); assay: Antagonist activity at CCR2 in human THP1 cells assessed as inhibition of CCL2-induced chemotaxis at 10 nM after 2 hrs by microtiter format trans-well migration assay; assay type: functional, cell-based; details: THP-1; how it was run: as §1
[5] = biological target: C-C chemokine receptor type 2 (Homo sapiens) (UniProt P41597); assay: Antagonist activity at CCR2 in human THP1 cells assessed as inhibition of CCL2-induced chemotaxis at 1 nM after 2 hrs by microtiter format trans-well migration assay; assay type: functional, cell-based; details: THP-1; how it was run: as §1
[6] = biological target: C-C chemokine receptor type 2 (Homo sapiens) (UniProt P41597); assay: Antagonist activity at CCR2 in human THP1 cells assessed as inhibition of CCL2-induced chemotaxis at 0.1 nM after 2 hrs by microtiter format trans-well migration assay; assay type: functional, cell-based; details: THP-1; how it was run: as §1
[7] = biological target: C-C chemokine receptor type 2 (Homo sapiens) (UniProt P41597); assay: Antagonist activity at CCR2 in human THP1 cells assessed as inhibition of CCL2-induced chemotaxis at 0.01 nM after 2 hrs by microtiter format trans-well migration assay; assay type: functional, cell-based; details: THP-1; how it was run: as §1
Mus musculus [8] = assay: Antiinflammatory activity in sc dosed mouse assessed as inhibition of LPS-induced TNFalpha upregulation measured 2 hrs after LPS challenge; assay type: functional
Mus musculus [9] = assay: Antiinflammatory activity in sc dosed mouse assessed as inhibition of LPS-induced TNFalpha upregulation measured 2 hrs after LPS challenge relative to control; assay type: functional
How it was run: (§2)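 Murine sublethal LPS endotoxemia screen. LPS is injected intraperitoneally and serum TNF-α is measured 2 h later as the end point. Compound is given subcutaneously or orally in a vehicle of 0.6% DMSO plus 1% carboxymethylcellulose (final concentrations) in sterile water. Values are % relative to control.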

Mus musculus [10] = assay: Antiinflammatory activity in po dosed mouse assessed as inhibition of LPS-induced TNFalpha upregulation measured 2 hrs after LPS challenge; assay type: functional
Mus musculus [11] = assay: Antiinflammatory activity in po dosed mouse assessed as inhibition of LPS-induced TNFalpha upregulation measured 2 hrs after LPS challenge relative to control; assay type: functional; how it was run: as §2
Mus musculus [12] = assay: Antiinflammatory activity in mouse assessed as inhibition of LPS-induced TNFalpha upregulation at […], sc measured 2 hrs after LPS challenge; assay type: functional
How it was run: (§3)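 Murine sublethal endotoxemia: LPS given intraperitoneally, with serum TNF-α measured 2 h after the LPS injection as the end point. Compound was given subcutaneously or orally. Vehicle was 0.6% DMSO and 1% carboxymethylcellulose (final concentrations) in sterile water. Effect is reported as % relative to control.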

Mus musculus [13] = assay: Antiinflammatory activity in mouse assessed as inhibition of LPS-induced TNFalpha upregulation at 0.0055 ug, sc measured 2 hrs after LPS challenge; assay type: functional; how it was run: as §3
Mus musculus [14] = assay: Antiinflammatory activity in mouse assessed as inhibition of LPS-induced TNFalpha upregulation at 0.013 ug, sc measured 2 hrs after LPS challenge; assay type: functional; how it was run: as §3
Mus musculus [15] = assay: Antiinflammatory activity in mouse assessed as inhibition of LPS-induced TNFalpha upregulation at 0.00013 mg, sc measured 2 hrs after LPS challenge; assay type: functional
How it was run: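 Murine sublethal endotoxemia: LPS given intraperitoneally, serum TNF-α measured 2 h after LPS injection. Compound vehicle 0.6% DMSO plus 1% carboxymethylcellulose (final concentrations) in sterile water.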

Mus musculus [16] = assay: Antiinflammatory activity in mouse assessed as inhibition of LPS-induced TNFalpha upregulation at 0.0013 mg, sc measured 2 hrs after LPS challenge; assay type: functional; how it was run: as §3
Mus musculus [17] = assay: Antiinflammatory activity in mouse assessed as inhibition of LPS-induced TNFalpha upregulation at 0.013 mg, sc measured 2 hrs after LPS challenge; assay type: functional; how it was run: as §3
Mus musculus [18] = assay: Antiinflammatory activity in mouse assessed as inhibition of LPS-induced TNFalpha upregulation at 450 pg, po measured 2 hrs after LPS challenge; assay type: functional; how it was run: as §3
Mus musculus [19] = assay: Antiinflammatory activity in mouse assessed as inhibition of LPS-induced TNFalpha upregulation at 0.0023 ug, po measured 2 hrs after LPS challenge; assay type: functional; how it was run: as §3
Mus musculus [20] = assay: Antiinflammatory activity in mouse assessed as inhibition of LPS-induced TNFalpha upregulation at 0.016 ug, po measured 2 hrs after LPS challenge; assay type: functional; how it was run: as §3
Mus musculus [21] = assay: Antiinflammatory activity in mouse assessed as inhibition of LPS-induced TNFalpha upregulation at 0.057 ug, po measured 2 hrs after LPS challenge; assay type: functional; how it was run: as §3
Mus musculus [22] = assay: Antiinflammatory activity in mouse assessed as inhibition of LPS-induced TNFalpha upregulation at 0.61 ug, po measured 2 hrs after LPS challenge; assay type: functional; how it was run: as §3
Mus musculus [23] = assay: Antiinflammatory activity in mouse assessed as inhibition of LPS-induced TNFalpha upregulation at 0.016 mg, po measured 2 hrs after LPS challenge; assay type: functional; how it was run: as §3
[24] = Half life in Sprague-Dawley rat at 1 mg/kg, iv administered as single dose; assay type: ADME, organism-based; design: dose 1 mg/kg, route intravenous; details: in vivo
How it was run: (§4)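 Male Sprague-Dawley rats, three per compound, receive a single intravenous dose in 5% DMSO in 0.9% saline. Food and water are given ad libitum. Plasma is taken at 5, 15, 30, 60, 120, 180, 240 and 480 min. Drug is measured by LC/MS/MS after extraction with 0.1% formic acid in acetonitrile. The curve is back-extrapolated to time zero assuming an initial volume of 0.26 L/kg.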

[25] = Clearance in Sprague-Dawley rat at 1 mg/kg, iv administered as single dose; assay type: ADME, organism-based; design: dose 1 mg/kg, route intravenous; details: in vivo; how it was run: as §4
[26] = Volume of distribution at steady state in Sprague-Dawley rat at 1 mg/kg, iv administered as single dose; assay type: ADME, organism-based; design: dose 1 mg/kg, route intravenous; details: in vivo, read-out: Vdss; how it was run: as §4
[27] = AUC (0 to t) in Sprague-Dawley rat at 1 mg/kg, iv administered as single dose; assay type: ADME, organism-based, Plasma; design: dose 1 mg/kg, route intravenous; details: Sprague-Dawley, plasma
How it was run: (§5)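 Male Sprague-Dawley rats, three per compound per route, single dose. IV vehicle 5% DMSO in 0.9% saline; oral gavage vehicle 1% carboxymethylcellulose in 0.9% saline; fed ad libitum. Plasma taken 5–480 min post-dose, extracted with 0.1% formic acid in acetonitrile, quantified by LC/MS/MS (positive mode). AUC(0–t) by linear/log trapezoidal rule; IV curve back-extrapolated assuming initial volume 0.26 L/kg.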

[28] = Fractional bioavailability in Sprague-Dawley rat at 3 mg/kg, po administered as single dose; assay type: ADME, organism-based; details: in vivo
How it was run: (§6)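 Male Sprague-Dawley rats, three per compound, receive a single oral dose by gavage in 1% carboxymethylcellulose in 0.9% saline, with food and water ad libitum. Plasma is sampled from 5 to 480 min and drug is quantified by positive-mode LC/MS/MS after acetonitrile/formic acid extraction. The lower limit of quantitation is about 2 ng/mL. Exposure is AUC(0→t) by the linear/log trapezoidal rule, and F is oral fractional bioavailability.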

[29] = Half life in Sprague-Dawley rat at 3 mg/kg, po administered as single dose; assay type: ADME, organism-based; design: dose 3 mg/kg, route oral; details: in vivo; how it was run: as §6
[30] = Cmax in Sprague-Dawley rat at 3 mg/kg, po administered as single dose; assay type: ADME, organism-based; design: dose 3 mg/kg, route oral; details: in vivo; how it was run: as §6
[31] = AUC (0 to t) in Sprague-Dawley rat at 3 mg/kg, po administered as single dose; assay type: ADME, organism-based; design: dose 3 mg/kg, route oral; details: plasma; how it was run: as §5
Mus musculus [32] = assay: Antiinflammatory activity in mouse assessed as inhibition of LPS-induced TNFalpha upregulation at 300 pg, sc measured 2 hrs after LPS challenge; assay type: functional
How it was run: (§7)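 Sublethal murine endotoxemia with LPS given intraperitoneally. Compound was given subcutaneously in vehicle of 0.6% DMSO and 1% carboxymethylcellulose (final concentrations) in sterile water. Serum TNF-α was measured 2 h after LPS injection. Values are expressed as % relative to control.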

Mus musculus [33] = assay: Antiinflammatory activity in mouse assessed as inhibition of LPS-induced TNFalpha upregulation at 0.003 ug, sc measured 2 hrs after LPS challenge; assay type: functional; how it was run: as §3
Mus musculus [34] = assay: Antiinflammatory activity in mouse assessed as inhibition of LPS-induced TNFalpha upregulation at 0.03 ug, sc measured 2 hrs after LPS challenge; assay type: functional; how it was run: as §3
Mus musculus [35] = assay: Antiinflammatory activity in mouse assessed as inhibition of LPS-induced TNFalpha upregulation at 0.3 ug, sc measured 2 hrs after LPS challenge; assay type: functional; how it was run: as §3
Mus musculus [36] = assay: Antiinflammatory activity in mouse assessed as inhibition of LPS-induced TNFalpha upregulation at 0.003 mg, sc measured 2 hrs after LPS challenge; assay type: functional; how it was run: as §3
Mus musculus [37] = assay: Antiinflammatory activity in mouse assessed as inhibition of LPS-induced TNFalpha upregulation at 0.015 mg, sc measured 2 hrs after LPS challenge; assay type: functional; how it was run: as §7
Mus musculus [38] = assay: Antiinflammatory activity in mouse assessed as inhibition of LPS-induced TNFalpha upregulation at 0.03 mg, sc measured 2 hrs after LPS challenge; assay type: functional; how it was run: as §7
Mus musculus [39] = assay: Antiinflammatory activity in mouse assessed as inhibition of LPS-induced TNFalpha upregulation at 0.06 mg, sc measured 2 hrs after LPS challenge; assay type: functional; how it was run: as §7
Mus musculus [40] = assay: Antiinflammatory activity in mouse assessed as inhibition of LPS-induced TNFalpha upregulation at 0.12 mg, sc measured 2 hrs after LPS challenge; assay type: functional; how it was run: as §7

C-C chemokine receptor type 2 (Homo sapiens), sequence (P41597 whole entry, looked up): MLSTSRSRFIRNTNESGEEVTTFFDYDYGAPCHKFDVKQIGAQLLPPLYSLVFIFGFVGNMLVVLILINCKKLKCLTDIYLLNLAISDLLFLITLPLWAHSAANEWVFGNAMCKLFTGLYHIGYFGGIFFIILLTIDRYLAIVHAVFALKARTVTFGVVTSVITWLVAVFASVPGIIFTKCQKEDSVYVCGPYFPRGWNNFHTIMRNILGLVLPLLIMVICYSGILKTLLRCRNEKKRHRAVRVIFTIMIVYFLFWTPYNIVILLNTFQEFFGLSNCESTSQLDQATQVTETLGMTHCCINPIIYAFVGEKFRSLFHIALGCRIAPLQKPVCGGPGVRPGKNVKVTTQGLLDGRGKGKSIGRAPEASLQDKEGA

CC(C)(C)C(=O)N[C@H]1CCCCNC1=O
ED50 [1]: 0.04 nM
inhibition [2]: 102%
inhibition [3]: 101%
inhibition [4]: 102%
inhibition [5]: 101%
inhibition [6]: 80%
inhibition [7]: 33%
ED50 (Mus musculus [8]): 0.1 µg/kg
inhibition (INH) (Mus musculus [9]): 90%
ED50 (Mus musculus [10]): 0.1 µg/kg
inhibition (INH) (Mus musculus [11]): 80%
inhibition (INH) (Mus musculus [12]): 44%
inhibition (INH) (Mus musculus [13]): 73%
inhibition (INH) (Mus musculus [14]): 80%
inhibition (INH) (Mus musculus [15]): 81%
inhibition (INH) (Mus musculus [16]): 94%
inhibition (INH) (Mus musculus [17]): 91%
inhibition (INH) (Mus musculus [18]): 43%
inhibition (INH) (Mus musculus [19]): 41%
inhibition (INH) (Mus musculus [20]): 70%
inhibition (INH) (Mus musculus [21]): 76%
inhibition (INH) (Mus musculus [22]): 80%
inhibition (INH) (Mus musculus [23]): 83%
half-life [24]: 2.02 h
clearance [25]: 6.8 mL/min/kg
Vd [26]: 0.7 L/kg
AUC(0-t) [27]: 3860 ng·h/mL
bioavailability [28]: 71%
half-life [29]: 2.8 h
Cmax [30]: 989 ng/mL
AUC(0-t) [31]: 8220 ng·h/mL

C[C@@H]1C[C@H]2[C@@H]3CCC4=CC(=O)C=C[C@]4(C)[C@@]3(F)[C@@H](O)C[C@]2(C)[C@@]1(O)C(=O)CO [DEXAMETHASONE]
ED50 (Mus musculus [8]): 3 µg/kg
inhibition (INH) (Mus musculus [9]): 90%
inhibition (INH) (Mus musculus [32]): 24%
inhibition (INH) (Mus musculus [33]): 31%
inhibition (INH) (Mus musculus [34]): 33%
inhibition (INH) (Mus musculus [35]): 69%
inhibition (INH) (Mus musculus [36]): 75%
inhibition (INH) (Mus musculus [37]): 84%
inhibition (INH) (Mus musculus [38]): 90%
inhibition (INH) (Mus musculus [39]): 87%
inhibition (INH) (Mus musculus [40]): 88%
